We go through 6 substances from ChEMBL document CHEMBL1126100, “Anticancer activity in murine and human tumor cell lines of bis(platinum) complexes incorporating straight-chain aliphatic diamine linker groups” (J Med Chem, 1992).

Holding throughout (type): functional, cell-based
The test system of one experiment is AH125 cell line. The experiment can be described thus: In vitro growth inhibition by the compound was determined in human AH125 tumor cell lines. In short, it runs like this:
(§1)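 ID50 (µM) for growth inhibition of human tumor lines: HCT-8 colon adenocarcinoma and the H23, AH125 and H520 non-small cell lung carcinomas. Reported as mean ± SEM of at least four experiments, or as the average of at least two separate experiments.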

The subject of a further experiment is HCT-8. In words: In vitro growth inhibition by the compound was determined in human HCT-8 tumor cell lines. In short, it runs like this: as §1
The test system of a further experiment is NCI-H23. In words: In vitro growth inhibition by the compound was determined in human H23 tumor cell lines. In short, it runs like this:
as §1

The test system of the next experiment is L1210 (DACH). In words: In vitro growth inhibition by the compound was determined in cisplatin-resistant murine L1210DACH cell lines. The settings on record: Mus musculus. In a few lines:
(§2)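 Growth inhibition of murine leukemia lines (cisplatin-resistant variants and cisplatin-sensitive L1210S, P388S) followed a published procedure, read out as ID50. Values are mean ± SEM of 3 to 17 separate experiments, or averages of at least two experiments. Each experiment's value was the mean of duplicates.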

The next experiment concerns L1210. The experiment can be described thus: In vitro growth inhibition by the compound was determined in cisplatin-sensitive murine L1210S cell lines. The settings on record: Mus musculus. In a few lines: as §2
Another experiment has as its system P388PtR4. The experiment can be described thus: In vitro growth inhibition by the compound was determined in cisplatin-resistant murine P388PtR4 cell lines. The settings on record: Mus musculus. In short, it runs like this: as §2
A further experiment relates to P388/S. In words: In vitro growth inhibition by the compound was determined in cisplatin-sensitive murine P388S cell lines. The settings on record: Mus musculus. In short, it runs like this:
as §2

Another experiment concerns L1210 (PtR4). In words: In vitro growth inhibition by the compound was determined in cisplatin-resistant murine L1210PtR4 cell lines. The settings on record: Mus musculus. In a few lines: as §2
The subject of the next experiment is L1210 (DDP5). The experiment can be described thus: In vitro growth inhibition by the compound was determined in cisplatin-resistant murine L1210DDP5 cell lines. The settings on record: Mus musculus. In a few lines:
as §2

A further experiment has as its system NCI-H520. In words: In vitro growth inhibition by the compound was determined in human H520 tumor cell lines. In a few lines:
as §1

As for “mu-(1,7-Heptanediamine-N,N')bis-(cis-aminedichloroplatimum (II))”, the ID50 in the experiment with AH125 cell line was determined as 120 nM; in the experiment on HCT-8, 100 nM; in the experiment on NCI-H23, 30 nM; in the experiment on L1210 (DACH), 500 nM; with L1210 it was 220 nM; in the experiment with P388PtR4, 910 nM. For the same substance, the ID50 stood at 140 nM in the experiment with P388/S, 730 nM in the experiment on L1210 (PtR4) and 1230 nM in the experiment on L1210 (DDP5).

As to “mu-(1,7-nanodiamine-N,N')bis-(cis-aminedichloroplatimum (II))”, the ID50 in the experiment on AH125 cell line is 260 nM; with HCT-8 it was 190 nM; in the experiment with NCI-H520, 140 nM; in the experiment on NCI-H23, 56 nM; with L1210 (DACH), 1600 nM; with L1210 it was 290 nM. Also, the ID50 in the experiment with P388PtR4 was 3200 nM; in the experiment on P388/S it was 210 nM; in the experiment on L1210 (PtR4), 2200 nM; with L1210 (DDP5) it was 2800 nM.

In the case of CISPLATIN, the ID50 was found to be 700 nM in the experiment on AH125 cell line; 1300 nM with HCT-8; 470 nM with NCI-H520; 310 nM with NCI-H23; 2100 nM with L1210 (DACH); 920 nM in the experiment on L1210. Besides, the ID50 in the experiment with P388PtR4 was found to be 23300 nM; in the experiment on P388/S, 700 nM; in the experiment with L1210 (PtR4), 19100 nM; in the experiment with L1210 (DDP5) it was 16100 nM.

On to “mu-(1,5-pentanediamine-N,N')bis-(aminedioato(2-)-O,O'platimum (II))”, for which the ID50 with AH125 cell line worked out at 3680 nM; in the experiment with HCT-8, 4420 nM; in the experiment on NCI-H520, 1830 nM; in the experiment with NCI-H23 it was 1480 nM; with L1210 (DACH) it was 9490 nM; in the experiment on L1210, 3830 nM. Besides, the ID50 in the experiment on P388PtR4 came to 16000 nM; in the experiment on P388/S, 2060 nM; in the experiment on L1210 (PtR4), 13000 nM; in the experiment with L1210 (DDP5) it was 17200 nM.

“0-Hexyl-1,3-diamine-platinum 2,2-dichloride”: the ID50 in the experiment on L1210 (DACH) amounted to 9500 nM; with L1210, 210 nM; in the experiment on P388PtR4, 2260 nM; in the experiment on P388/S, 210 nM; with L1210 (PtR4), 190 nM; in the experiment on L1210 (DDP5), 380 nM.

For the substance CI-973, the ID50 turned out to be 4200 nM with HCT-8; 3900 nM in the experiment with NCI-H520; 3900 nM with NCI-H23; 3600 nM with L1210 (DACH); 1400 nM in the experiment with L1210; 3700 nM in the experiment with P388PtR4. Also, the ID50 in the experiment with P388/S turned out to be 220 nM; with L1210 (PtR4), 5400 nM; in the experiment on L1210 (DDP5), 8600 nM.
